Laboratory results from ChEMBL document CHEMBL1144326, “Exploring the active site of phenylethanolamine N-methyltransferase with 3-hydroxyethyl- and 3-hydroxypropyl-7-substituted-1,2,3,4-tetrahydroisoquinolines” (Bioorg Med Chem Lett, 2005).

Tests used:
[1] = molecular target: T1, Alpha-2A adrenergic receptor (Homo sapiens, UniProt P08913); experiment: Binding affinity against human alpha 2A adrenergic receptor in CHO cells using [3H]RX-821002 as radioligand; assay type: cell-based
T1 sequence (P08913 whole entry): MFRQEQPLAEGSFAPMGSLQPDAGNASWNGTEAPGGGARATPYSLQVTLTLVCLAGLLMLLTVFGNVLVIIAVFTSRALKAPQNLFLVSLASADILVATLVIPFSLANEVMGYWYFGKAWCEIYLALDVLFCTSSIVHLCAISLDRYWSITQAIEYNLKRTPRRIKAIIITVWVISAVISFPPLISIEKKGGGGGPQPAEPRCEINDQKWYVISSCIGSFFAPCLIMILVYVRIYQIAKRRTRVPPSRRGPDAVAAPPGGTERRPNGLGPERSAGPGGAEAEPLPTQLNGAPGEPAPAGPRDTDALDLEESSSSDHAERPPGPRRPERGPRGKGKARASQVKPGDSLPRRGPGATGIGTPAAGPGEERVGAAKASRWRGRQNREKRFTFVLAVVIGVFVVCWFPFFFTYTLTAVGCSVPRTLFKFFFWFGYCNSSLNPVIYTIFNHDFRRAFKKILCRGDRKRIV
How it was run: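 Membranes from CHO cells stably transfected with human α2A-adrenoceptor; [³H]RX821002 at 0.2 nM as radioligand; nonspecific binding defined with (−)-norepinephrine; displacement of radioligand measured.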

[2] = molecular target: T2, Adrenergic receptor alpha-2 (Rattus norvegicus, UniProt P22086+P19328+P22909); experiment: Binding affinity against alpha 2 adrenergic receptor in rat cortex using [3H]clonidine as radioligand; assay type: tissue-based
T2 sequence (P22086 whole entry): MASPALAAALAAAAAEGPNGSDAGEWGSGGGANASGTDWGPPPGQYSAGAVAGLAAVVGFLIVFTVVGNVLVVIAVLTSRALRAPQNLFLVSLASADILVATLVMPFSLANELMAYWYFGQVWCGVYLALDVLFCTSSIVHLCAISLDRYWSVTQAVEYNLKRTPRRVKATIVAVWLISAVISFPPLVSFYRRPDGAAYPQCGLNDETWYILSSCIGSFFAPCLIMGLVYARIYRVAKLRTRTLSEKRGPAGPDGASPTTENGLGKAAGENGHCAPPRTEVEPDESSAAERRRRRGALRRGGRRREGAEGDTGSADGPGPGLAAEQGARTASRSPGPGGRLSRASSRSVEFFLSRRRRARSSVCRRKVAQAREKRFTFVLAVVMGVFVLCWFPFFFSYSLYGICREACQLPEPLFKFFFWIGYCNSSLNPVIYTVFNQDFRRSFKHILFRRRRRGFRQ
T2 sequence (P19328 whole entry): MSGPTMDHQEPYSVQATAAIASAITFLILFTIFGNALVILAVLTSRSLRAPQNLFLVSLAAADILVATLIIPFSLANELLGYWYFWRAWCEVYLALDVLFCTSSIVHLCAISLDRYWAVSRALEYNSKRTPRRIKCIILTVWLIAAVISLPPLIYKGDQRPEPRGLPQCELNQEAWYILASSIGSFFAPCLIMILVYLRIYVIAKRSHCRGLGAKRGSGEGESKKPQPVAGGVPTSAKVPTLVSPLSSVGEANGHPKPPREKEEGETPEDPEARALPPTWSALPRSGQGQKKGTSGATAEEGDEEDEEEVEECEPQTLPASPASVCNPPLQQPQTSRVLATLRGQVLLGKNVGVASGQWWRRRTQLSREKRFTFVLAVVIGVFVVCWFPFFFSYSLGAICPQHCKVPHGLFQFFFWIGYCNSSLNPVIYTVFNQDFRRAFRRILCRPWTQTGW
T2 sequence (P22909 whole entry): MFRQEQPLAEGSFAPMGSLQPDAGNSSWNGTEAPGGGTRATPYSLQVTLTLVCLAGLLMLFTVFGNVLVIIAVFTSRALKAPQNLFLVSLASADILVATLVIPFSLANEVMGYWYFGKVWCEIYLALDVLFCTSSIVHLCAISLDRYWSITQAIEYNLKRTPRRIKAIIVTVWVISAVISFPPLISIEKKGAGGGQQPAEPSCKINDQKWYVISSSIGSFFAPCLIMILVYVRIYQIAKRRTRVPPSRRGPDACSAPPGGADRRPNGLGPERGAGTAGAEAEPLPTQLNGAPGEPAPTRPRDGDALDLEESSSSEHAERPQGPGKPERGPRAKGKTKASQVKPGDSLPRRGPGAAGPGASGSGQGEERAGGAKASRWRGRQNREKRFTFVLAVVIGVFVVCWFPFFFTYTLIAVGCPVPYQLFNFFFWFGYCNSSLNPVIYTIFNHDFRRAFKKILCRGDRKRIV

| pKi [1] | Ki [2] | Structure (SMILES) |
| --- | --- | --- |
| 3.4 | – | O=[N+]([O-])c1ccc2c(c1)CNC(C(F)(F)F)C2 (centres undefined) |
| – | 1 µM | OCC1Cc2ccc(Br)cc2CN1 (centres undefined) |
| 3.2 | – | O=[N+]([O-])c1ccc2c(c1)CNC(CF)C2 (centres undefined) |
| 4.35 | – | FC(F)(F)C1Cc2ccc(Br)cc2CN1 (centres undefined) |
| – | 46 µM | O=[N+]([O-])c1ccc2c(c1)CNC(CCO)C2 (centres undefined) |
| – | 1.3 µM | OCCC1Cc2ccc(Br)cc2CN1 (centres undefined) |
| – | 4.8 µM | OCCCC1Cc2ccc(Br)cc2CN1 (centres undefined) |
| – | 59 µM | O=[N+]([O-])c1ccc2c(c1)CNC(CCCO)C2 (centres undefined) |
| 3.6 | – | O=[N+]([O-])c1ccc2c(c1)CNC(C(F)F)C2 (centres undefined) |
| 3.9 | – | O=[N+]([O-])c1ccc2c(c1)CNC(CO)C2 (centres undefined) |

| Structure (SMILES) | pKi [1] | Ki [2] |
| --- | --- | --- |
| Clc1ccc2c(c1Cl)CNCC2 | 6.52 | – |
| CC1Cc2ccc([N+](=O)[O-])cc2CN1 (centres undefined) | 4.84 | – |
| O=[N+]([O-])c1ccc2c(c1)CNCC2 | 3.2 | – |
| NS(=O)(=O)c1ccc2c(c1)CNCC2 | 3.4 | – |
